The subject of series [1] is Mus musculus. Nature of the series: Toxicity in human MDA-MB-231 cells xenografted athymic nude mouse left cardiac ventricle assessed as effect on platelets at 25 mg/kg, ip administered every other day for 3 weeks (reference value: 513 +/- 54 K/uL). It counts as organism-based, Heart. To be noted: in vivo, 504 h. More on the design: dose 25 mg/kg, route intraperitoneal. In general terms: A xenograft is tissue or cells of one species grown in another, often human tumour cells in immunodeficient mice.

In series [2] the test system is MDA-MB-231. Kind of series: Cytotoxicity against human MDA-MB-231 cells assessed as cell viability by MTT assay. It counts as cell-based. In outline: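 MDA-MB-231 plated at 5 × 10^4 cells/cm2 and held overnight in DMEM with 10% FBS at 37°C and 5% CO2. Pre-incubated 4 h with compound in 2% FBS DMEM, then medium refreshed with TGF-β1 (5 ng/mL) for 24 h. Cell number read by MTT reduction.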
On the technique in general: Formazan colour is commonly taken as a measure of viable cells.

In series [3] the test system is MDA-MB-231. Nature of the series: Inhibition of osteolytic bone metastases in human MDA-MB-231 cells xenografted in athymic nude mouse left cardiac ventricle assessed as improvement in host survival at 25 to 50 mg/kg, ip administered every other day for 3 weeks measured on day 16 relative to vehicle-treated control. It counts as functional, organism-based. Particulars: Heart left ventricle. In outline:
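Intracardiac MDA-MB-231 nude mice (n = 11/group) dosed ip every other day for 3 weeks. Survival shown by Kaplan–Meier and analyzed by logrank test with post-hoc logrank test for trend.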

For series [4], the system named is MDA-MB-231. Kind of series: Inhibition of osteolytic bone metastases in human MDA-MB-231 cells xenografted in athymic nude mouse left cardiac ventricle assessed as reduction in lytic bone lesion area at 25 to 50 mg/kg, ip administered every other day for 3 weeks measured on day 16 relative to control. It counts as functional, Heart left ventricle. To be noted: dose mg/kg 25-50; route intraperitoneal. In outline: (§1)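 Four-week female athymic nude mice inoculated with 1 × 10^5 MDA-MB-231 cells in 0.1 mL PBS into the left cardiac ventricle. Dosed ip at 25 or 50 mg/kg or vehicle every other day from day 1 for 21 days, n = 11/group. Lytic lesion area quantified on radiographs on days 12, 16 and 21. Two-way ANOVA with Bonferroni.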

Series [5] has as its system MDA-MB-231. Kind of series: Inhibition of TGF-beta-induced PTHrP secretion in human MDA-MB-231 cells at 100 uM treated 4 hrs before TGF-beta challenge measured after 24 hrs by radioimmunoassay. It counts as functional, cell-based. In outline: (§2)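 MDA-MB-231 plated at 5 × 10^4 cells/cm2 and held overnight in DMEM with 10% FBS. Pre-treated 4 h with compound (0.1–100 μM in methods; 0.1–300 μM in legend) in 2% FBS, then recombinant human TGF-β1 (5 ng/mL) or medium alone for 24 h. PTHrP measured in conditioned media by radioimmunoassay, n = 4 wells/group. IC50 from four-parameter logistic fit.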

Series [6] concerns MDA-MB-231. Kind of series: Inhibition of osteolytic bone metastases in human MDA-MB-231 cells xenografted in athymic nude mouse left cardiac ventricle assessed as effect on tumor burden at 25 to 50 mg/kg, ip administered every other day for 3 weeks by histological analysis. To be noted: Heart left ventricle. It counts as functional, organism-based. In outline:
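Intracardiac MDA-MB-231 model in female nude mice, dosed ip every other day for 21 days, n = 11/group. Hindlimbs harvested day 21, formalin-fixed and EDTA-decalcified. Tumor area measured blinded on mid-sagittal 5 μm H&E sections of tibiae and femora at 10x magnification.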

Series [7] relates to Mus musculus. Kind of series: Toxicity in human MDA-MB-231 cells xenografted athymic nude mouse left cardiac ventricle assessed as effect on alanine aminotransferase at 25 mg/kg, ip administered every other day for 3 weeks (reference value: 7.04 +/- 2.2 U/L). It counts as organism-based, Heart. Also on record: dose 25 mg/kg, route intraperitoneal. Particulars: in vivo, 504 h.

The subject of series [8] is MDA-MB-231. Nature of the series: Inhibition of TGF-beta-induced PTHrP secretion in human MDA-MB-231 cells treated 4 hrs before TGF-beta challenge measured after 24 hrs by radioimmunoassay. It counts as functional, cell-based. Particulars: for minimal effective concentration: read-out: MEC. In outline:
as §2

The target of series [9] is MAP kinase p38 (Homo sapiens) (UniProt O15264+Q15759+Q16539+P53778). Kind of series: Inhibition of TGF-beta-induced p38 phosphorylation in human MDA-MB-231 cells treated 12 hrs before TGF-beta challenge measured after 1 hr by Western blotting. It counts as cell-based. In outline: (§3)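 Subconfluent MDA-MB-231 pre-treated 12 h with compound (80 μM), then TGF-β (5 ng/mL) for 1 h. RIPA whole-cell lysates (18 μg) run on SDS-PAGE and transferred to PVDF. Probed with rabbit anti-phospho-Smad2, phospho-Smad3, phospho-p38 or Ets-1 (1:1000, overnight, 4 °C). β-actin used as loading control. Chemiluminescent detection; three independent experiments.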
A general note: In western blotting, separated proteins are transferred to a membrane and probed.

Series [10] concerns MDA-MB-231. Nature of the series: Inhibition of osteolytic bone metastases in human MDA-MB-231 cells xenografted in athymic nude mouse left cardiac ventricle assessed as improvement in body weight at 25 to 50 mg/kg, ip administered every other day for 3 weeks measured on day 16 relative to vehicle-treated control. It counts as functional, organism-based. Particulars: Heart left ventricle.

Series [11] has as its system Mus musculus. Kind of series: Toxicity in human MDA-MB-231 cells xenografted athymic nude mouse left cardiac ventricle assessed as effect on alanine aminotransferase at 50 mg/kg, ip administered every other day for 3 weeks (reference value: 7.04 +/- 2.2 U/L). To be noted: in vivo, 504 h. More on the design: dose 50 mg/kg, route intraperitoneal. It counts as organism-based, Heart.

In series [12] the test system is Mus musculus. Kind of series: Toxicity in human MDA-MB-231 cells xenografted athymic nude mouse left cardiac ventricle assessed as effect on hematocrit at 50 mg/kg, ip administered every other day for 3 weeks (reference value: 30.2 +/- 1.5%). It counts as organism-based, Heart. More on the design: dose 50 mg/kg, route intraperitoneal. Particulars: in vivo, 504 h.

Series [13] has as its target Mothers against decapentaplegic homolog 3 (Homo sapiens) (UniProt P84022). Nature of the series: Inhibition of TGF-beta-induced Smad3 phosphorylation in human MDA-MB-231 cells treated 12 hrs before TGF-beta challenge measured after 1 hr by Western blotting. It counts as cell-based. In outline: as §3
For series [14], the system named is Mus musculus. Nature of the series: Toxicity in human MDA-MB-231 cells xenografted athymic nude mouse left cardiac ventricle assessed as effect on spleen weight at 25 mg/kg, ip administered every other day for 3 weeks (reference value: 0.134 +/- 0.02 gram). To be noted: in vivo, 504 h. It counts as organism-based. More on the design: dose 25 mg/kg, route intraperitoneal.

Series [15] relates to MDA-MB-231. Kind of series: Inhibition of osteolytic bone metastases in human MDA-MB-231 cells xenografted in athymic nude mouse left cardiac ventricle assessed as reduction in lytic bone lesion area at 25 to 50 mg/kg, ip administered every other day for 3 weeks measured on day 21 relative to control. Particulars: dose mg/kg 25-50; route intraperitoneal. It counts as functional, Heart left ventricle. In outline: as §1

Series [16] deals with Mus musculus. Nature of the series: Toxicity in human MDA-MB-231 cells xenografted athymic nude mouse left cardiac ventricle assessed as effect on white blood cells at 50 mg/kg, ip administered every other day for 3 weeks (reference value: 5.84 +/- 1.3 K/uL). Particulars: in vivo, 504 h.
The subject of series [17] is Mus musculus. Kind of series: Toxicity in human MDA-MB-231 cells xenografted athymic nude mouse left cardiac ventricle assessed as effect on platelets at 50 mg/kg, ip administered every other day for 3 weeks (reference value: 513 +/- 54 K/uL). It counts as organism-based, Heart. To be noted: in vivo, 504 h. Also on record: dose 50 mg/kg, route intraperitoneal.
Series [18] deals with Mus musculus. Nature of the series: Toxicity in human MDA-MB-231 cells xenografted athymic nude mouse left cardiac ventricle assessed as effect on liver weight at 25 mg/kg, ip administered every other day for 3 weeks (reference value: 1 +/- 0.10 gram). It counts as organism-based, Heart. Also on record: dose 25 mg/kg, route intraperitoneal. To be noted: in vivo, 504 h.
Series [19] relates to MDA-MB-231. Nature of the series: Inhibition of osteolytic bone metastases in human MDA-MB-231 cells xenografted in athymic nude mouse left cardiac ventricle assessed as reduction of bone-tumor interface at 25 mg/kg, ip administered every other day for 3 weeks. It counts as functional. To be noted: MDA-MB-231, Heart left ventricle, 504 h, route intraperitoneal. In outline: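 Intracardiac MDA-MB-231 model in nude mice, dosed ip every other day for 21 days. Mid-sagittal tibia and femur sections TRAP-stained. TRAP+ multinucleated (>3 nuclei) cells counted at 40x along the tumor-bone interface. Expressed as osteoclasts per mm of interface.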

Activity calls are given as the source filed them. The rule behind the calls is not given here.

Mothers against decapentaplegic homolog 3 (Homo sapiens), sequence (P84022 2-425 limits assumed): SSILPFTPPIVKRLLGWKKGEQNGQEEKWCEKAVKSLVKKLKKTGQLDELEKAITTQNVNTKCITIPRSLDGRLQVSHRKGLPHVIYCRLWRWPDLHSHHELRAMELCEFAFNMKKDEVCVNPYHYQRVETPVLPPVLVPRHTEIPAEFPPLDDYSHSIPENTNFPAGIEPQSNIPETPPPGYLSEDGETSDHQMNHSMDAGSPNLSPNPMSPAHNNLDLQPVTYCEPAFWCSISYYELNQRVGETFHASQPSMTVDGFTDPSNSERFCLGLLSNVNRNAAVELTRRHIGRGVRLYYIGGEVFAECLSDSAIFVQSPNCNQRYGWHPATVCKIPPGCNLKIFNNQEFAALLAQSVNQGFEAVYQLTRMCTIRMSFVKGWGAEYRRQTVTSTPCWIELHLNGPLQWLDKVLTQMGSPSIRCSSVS

A word on the IC50: it is the concentration at which inhibition is half-maximal. The term inhibition in vivo denotes how much of the control response was suppressed. Regarding `COc1cc(/C=C/C(=O)CC(=O)/C=C/c2ccc(O)c(OC)c2)ccc1O` [CURCUMIN], the Activity was determined as 485 K/uL in series [1]; 7.13 U/L in series [7]; 5.02 U/L in series [11]; 31.1% in [12]; 0.129 g in [14]; 6.83 K/uL in [16]. Moreover, the Activity in [17] is on record as 589 K/uL; in series [18] it was 0.987 g. Also, the MTC in series [2] worked out at 82 µM. Besides, the outcome in series [3] and in [10] was Active. Also, the “inhibition (INH)” value in series [4] is given as 51%; in [15] it was 57%. Further, the inhibition entry in series [5] and in series [13] was “Active” each time. For the same compound, the inhibition entry in series [6] and in series [9] was “inactive” throughout. In series [8], this compound displayed an IC50 of 24 µM. Besides, the inhibition entry in series [8] is “Dose-dependent effect”. Moreover, the minimal effective concentration in [8] turned out to be 13 µM. Moreover, the inhibition in vivo at 25 mg/kg in [19] stood at 53%.

As for `COc1cc(/C=C/C(O)=C/C(=O)/C=C/c2ccc(O)cc2)ccc1O` [DEMETHOXYCURCUMIN], the Activity in [1] is 485 K/uL; in series [7], 7.13 U/L; in series [11], 5.02 U/L; in series [12], 31.1%; in series [14], 0.129 g; in [16] it was 6.83 K/uL. Also, the Activity in series [17] is 589 K/uL; in [18], 0.987 g. In addition, in [2], the MTC was 82 µM. In addition, the result in series [3] and in [10] was Active. Also, the “inhibition (INH)” value in series [4] was 51%; in series [15], 57%. Further, the inhibition result in [5] and in series [13] was “Active” each time. Moreover, the inhibition result in [6] and in [9] was “inactive” each time. Further, in series [8], the midpoint of inhibition, the IC50, lay at 24 µM. Besides, the inhibition entry in [8] was “Dose-dependent effect”. Further, the minimal effective concentration in [8] was 13 µM. Also, the inhibition in vivo at 25 mg/kg in series [19] was determined as 53%.

Consider `O=C(/C=C/c1ccc(O)cc1)CC(=O)/C=C/c1ccc(O)cc1` [BISDEMETHOXYCURCUMIN], for which the Activity in series [1] is 485 K/uL; in series [7], 7.13 U/L; in series [11] it was 5.02 U/L; in series [12], 31.1%; in [14], 0.129 g; in series [16] it was 6.83 K/uL. Further, the Activity in series [17] came out at 589 K/uL; in [18], 0.987 g. Besides, the MTC in series [2] was determined as 82 µM. Besides, the outcome in series [3] and in series [10] was Active. Besides, the “inhibition (INH)” value came to 51% in series [4] and 57% in series [15]. Besides, the inhibition result in [5] and in [13] was “Active” throughout. The inhibition entry in series [6] and in series [9] was “inactive” in each case. In addition, the IC50 in [8] turned out to be 24 µM. Also, the inhibition entry in series [8] is “Dose-dependent effect”. Besides, in [8], the minimal effective concentration came out at 13 µM. Besides, the inhibition in vivo at 25 mg/kg in series [19] is 53%.

These data come from ChEMBL document CHEMBL2396536, “Curcuminoids block TGF-β signaling in human breast cancer cells and limit osteolysis in a murine model of breast cancer bone metastasis” (J Nat Prod, 2013).
